Measured values pooled from the literature.
Cell line: HCT-116
Read-out: cell growth or viability

| SMILES | assay | conditions | quantity | value |
| --- | --- | --- | --- | --- |
| CC(=NNC(=O)COc1ccc2c(C)c(Cc3ccccc3)c(=O)oc2c1C)c1ccc(Br)cc1 | MTT | 0.4 µg/mL | viability | 64.3% |
| COc1nc(NCc2cn(-c3ccc(C(=O)Nc4ccc(C)cc4)cc3)nn2)nc(OC)n1 | MTT | 72 h | IC50 | 0.0276 µM |
| COc1cc2ncnc(Nc3ccc4c(c3)/C(=C/c3ccccc3)C(=O)N4)c2cc1OC | MTT |  | IC50 | 25.7 µM |
| COc1ccc(-c2cc(-c3c(OC)cccc3OC)c3c(=O)[nH]c(=O)[nH]c3n2)cc1 | MTT | 48 h | IC50 | 29 µM |
| C=CC(=O)c1cccnc1Nc1cc(C(F)(F)F)ccc1OCc1ccccc1 | CCK-8 | 72 h | GI50 | 8.72 µM |
| COc1cccc2c1C(=O)c1c(O)c3c(c(O)c1C2=O)C[C@@](O)(C(=O)CO)C[C@@H]3O[C@H]1C[C@H](N)[C@H](O)[C@H](C)O1 | MTT | 72 h | IC50 | 0.83 µM |
| Cc1nc(Nc2ccc3c(c2)/C(=C/c2ccccc2Cl)C(=O)N3)c2ccccc2n1 | MTT |  | IC50 | 3.67 µM |
| O=C(O)c1cccnc1Nc1cccc(C(F)(F)F)c1 | CCK-8 | 72 h | GI50 | > 40 µM |
| COc1nc(NCc2cn(-c3ccc(NC(=O)c4ccc([N+](=O)[O-])cc4)cc3)nn2)nc(OC)n1 | MTT | 72 h | IC50 | 0.0578 µM |
| COc1ccc(-c2cc(-c3ccc(Br)cc3)c3c(=O)[nH]c(=O)[nH]c3n2)cc1 | MTT | 48 h | IC50 | 7.88 µM |
| Cc1nc(Nc2ccc3c(c2)/C(=C/c2ccccc2)C(=O)N3Cc2ccccc2)c2ccccc2n1 | MTT |  | IC50 | 3.39 µM |
| COc1nc(NCc2cn(-c3ccc(NC(=O)c4ccc(C)cc4)cc3)nn2)nc(OC)n1 | MTT | 72 h | IC50 | 0.0599 µM |
| Cc1ccc(-c2cc(-c3ccc(Cl)c(F)c3)c3c(=O)n(C)c(=O)n(C)c3n2)cc1 | MTT | 48 h | IC50 | 21.4 µM |
| COc1nc(NCc2cn(-c3ccc(C(=O)Nc4ccc(Cl)cc4)cc3)nn2)nc(OC)n1 | MTT | 72 h | IC50 | 0.0329 µM |
| COc1ccc(-c2cc(-c3cccc(Br)c3)c3c(=O)[nH]c(=O)[nH]c3n2)cc1 | MTT | 48 h | IC50 | 9.77 µM |
| C=CC(=O)c1cccnc1Nc1cc(C(F)(F)F)ccc1OC | CCK-8 | 72 h | GI50 | 12.3 µM |
| COc1cc2ncnc(Nc3ccc4c(c3)/C(=C/c3cccc(Cl)c3)C(=O)N4C)c2cc1OC | MTT |  | IC50 | 8.36 µM |
| COc1nc(NCc2cn(-c3ccc(NC(=O)c4ccc(Cl)cc4)cc3)nn2)nc(OC)n1 | MTT | 72 h | IC50 | 0.0338 µM |
| COc1ccc(-c2cc(-c3ccc(C)cc3)nc3c2c(=O)n(C)c(=O)n3C)cc1OC | MTT | 48 h | IC50 | 20.8 µM |
| Cc1nc(Nc2ccc3c(c2)/C(=C/c2ccccc2C)C(=O)N3)c2ccccc2n1 | MTT |  | IC50 | 9.25 µM |
| COc1ccc(-c2cc(-c3ccc(OC)cc3)c3c(=O)[nH]c(=O)[nH]c3n2)cc1 | MTT | 48 h | IC50 | 6.59 µM |
| COc1nc(NCc2cn(-c3ccc(C(=O)Nc4ccc(Br)cc4)cc3)nn2)nc(OC)n1 | MTT | 72 h | IC50 | 0.0279 µM |
| Cc1ccc(-c2cc(-c3ccc(N(C)C)cc3)c3c(=O)[nH]c(=O)[nH]c3n2)cc1 | MTT | 48 h | IC50 | 7.66 µM |
| Cc1nc(Nc2ccc3c(c2)CC(=O)N3)c2ccccc2n1 | MTT |  | IC50 | 12.3 µM |
| COc1nc(NCc2cn(-c3ccc(C(=O)Nc4ccccc4)cc3)nn2)nc(OC)n1 | MTT | 72 h | IC50 | 0.00087 µM |
| Cc1ccc(-c2cc(-c3ccc(Cl)cc3)c3c(=O)n(C)c(=O)n(C)c3n2)cc1 | MTT | 48 h | IC50 | 5.87 µM |
